In ChEMBL document CHEMBL2021923, “Synthesis and antikinetoplastid activities of 3-substituted quinolinones derivatives” (Eur J Med Chem, 2012):

How the values were obtained:
[1] = tested on: Leishmania donovani; assay: Antikinetoplastid activity against Leishmania donovani MHOM/ET/67/HU3 promastigotes after 3 days incubation at 27 degC under dark condition and 5% CO2 atmosphere by MTT assay; assay type: functional, organism-based; conditions: MHOM/ET/67/HU3, 72 h
[2] = tested on: Trypanosoma brucei brucei; assay: Antikinetoplastid activity against Trypanosoma brucei brucei CMP by drug incubation infectivity test; assay type: functional; conditions: read-out: MEC
[3] = Cytotoxicity against human MCF7 cells assessed as cell survival at 100 uM after 72 hrs incubation by MTT assay; assay type: cell-based; conditions: read-out: Survival
[4] = tested on: MCF7; assay: Cytotoxicity against human MCF7 cells assessed as cell viability after 72 hrs incubation by MTT assay; assay type: cell-based; conditions: MCF7, 72 h
[5] = Cytotoxicity against mouse RAW264.7 cells assessed as cell survival at 100 uM after 24 hrs incubation by trypan blue exclusion method; assay type: cell-based; conditions: read-out: Survival
Summary of the method: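 RAW 264.7 mouse macrophages grown in DMEM with 10% heat-inactivated FBS, seeded at 5 × 10^4 cells/well, and held 24 h at 37 °C in 5% CO2. Medium was then replaced with fresh DMEM containing compound, followed by a further 24 h incubation. Cells were scraped off, stained with trypan blue and counted live on a hemocytometer. Viability is given as % of untreated cells (100%).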

[6] = tested on: Leishmania donovani; assay: Antikinetoplastid activity against Leishmania donovani MHOM/ET/67/HU3 amastigotes after 3 days incubation at 37 degC under dark condition and 5% CO2 atmosphere by SYBR green I dye based assay; assay type: functional, organism-based; conditions: MHOM/ET/67/HU3, 72 h
Summary of the method: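 Axenic amastigotes were obtained by diluting log-phase LV9 promastigotes into amastigote medium (M-199 with KCl, glucose, glutamine, trypticase peptone, haemin, 20% FBS; pH 5.5) and grown at 37 °C in 5% CO2. Parasites were exposed to the compounds for 72 h, then lysed. Growth was read by SYBR Green I DNA fluorescence against a parasite-density standard range, and the IC50 was derived.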

Structure (SMILES) | IC50 [1] [µM] | minimal effective concentration [2] [µM] | viability at 72 h, 100 µM [3] [%] | IC50 [4] [µM] | viability at 24 h, 100 µM [5] [%] | IC50 [6] [µM]
CCCCNc1cc2ccccc2n(C)c1=O | > 100 | > 200 | 10 | 7 | – | –
Cc1ccc(S(=O)(=O)Oc2c(NC(=O)CCCCCCCCCCOn3nnc4ccccc43)c(=O)n(C)c3ccccc23)cc1 | 37 | > 200 | 69 | – | – | –
Cn1c(=O)c([N+](=O)[O-])c(O)c2ccccc21 | > 100 | > 200 | – | – | 80 | –
Cc1ccc(S(=O)(=O)Oc2c(NC(=O)c3ccc(F)cc3)c(=O)n(C)c3ccccc23)cc1 | 49 | > 200 | 57 | – | – | –
Cc1ccc(S(=O)(=O)Oc2c(NC(=O)c3ccc4c(c3)C=CC(C)(C)O4)c(=O)n(C)c3ccccc23)cc1 | 30 | > 200 | 37 | – | – | –
COc1cc(C(=O)Nc2c(O)c3ccccc3[nH]c2=O)cc(OC)c1OC | > 100 | > 200 | 76 | – | – | –
CCCC(=O)Nc1c(O)c2ccccc2n(C)c1=O | 11 | > 200 | 97 | – | – | 3
Cc1ccc(S(=O)(=O)Oc2c(NC(=O)c3cc4ccccc4[nH]3)c(=O)n(C)c3ccccc23)cc1 | 42 | > 200 | 50 | – | – | –
COc1cc(C(=O)Nc2c(OS(=O)(=O)c3ccc(C)cc3)c3ccccc3[nH]c2=O)cc(OC)c1OC | 18 | > 200 | 55 | – | – | –
CCCCCCCCCCCCCCCCOP(=O)([O-])OCC[N+](C)(C)C [MILTEFOSINE] | – | – | – | – | 85 | 5
Cn1c(=O)c(NC(=O)c2ccc3c(c2)C=CC(C)(C)O3)c(O)c2ccccc21 | 53 | > 200 | 100 | – | – | –
Cn1c(=O)cc(O)c2ccccc21 | > 100 | > 200 | – | – | 70 | –
COc1ccc(C(=O)Nc2cc3ccccc3n(C)c2=O)cc1 | > 100 | > 200 | 89 | – | – | –
COc1ccc(C(=O)Nc2c(O)c3ccccc3n(C)c2=O)cc1 | 11 | > 200 | 81 | – | – | > 100
Cc1ccc(S(=O)(=O)Oc2c([N+](=O)[O-])c(=O)n(C)c3ccccc23)cc1 | 3 | > 200 | – | – | 100 | 2
COc1ccc(C(=O)Nc2cc3cc(OC)ccc3n(C)c2=O)cc1 | > 100 | > 200 | 22 | – | – | –
COc1ccc(C(=O)Nc2c(OS(=O)(=O)c3ccc(C)cc3)c3ccccc3n(C)c2=O)cc1 | 25 | > 200 | 82 | – | – | –
COc1cc(C(=O)Nc2c(OS(=O)(=O)c3cccs3)c3ccccc3n(C)c2=O)cc(OC)c1OC | 14 | > 200 | 77 | – | – | –
Cn1c(=O)c(NC(=O)c2cc3ccccc3[nH]2)c(O)c2ccccc21 | > 100 | > 200 | 107 | – | – | –
Cn1c(=O)c(NC(=O)c2ccc3c(c2)CCC(C)(C)O3)c(O)c2ccccc21 | 56 | > 200 | 98 | – | – | –
Cn1c(=O)c(NC(=O)c2ccc(F)cc2)c(O)c2ccccc21 | > 100 | > 200 | 74 | – | – | –
COc1cc(C(=O)Nc2c(OS(=O)(=O)c3ccc(C)cc3)c3ccccc3n(C)c2=O)cc(OC)c1OC | 41 | > 200 | 84 | – | – | –
COc1cc(C(=O)Nc2c(O)c3ccccc3n(C)c2=O)cc(OC)c1OC | 3.5 | > 200 | 100 | – | – | > 100
Cc1ccc(S(=O)(=O)Oc2c(NC(=O)c3ccc4c(c3)CCC(C)(C)O4)c(=O)n(C)c3ccccc23)cc1 | 30 | > 200 | 100 | – | – | –
O=[N+]([O-])c1c(O)nc2ccccc2c1O | > 100 | > 200 | – | – | 90 | –
N=C(N)c1ccc(OCCCCCOc2ccc(C(=N)N)cc2)cc1 [PENTAMIDINE] | 2.84 | 5 | – | – | 75 | –
CCCC(=O)Nc1c(OS(=O)(=O)c2ccc(C)cc2)c2ccccc2n(C)c1=O | 50 | > 200 | 55 | – | – | –
Cc1ccc(S(=O)(=O)Oc2c(N)c(=O)n(C)c3ccccc23)cc1 | 30 | 12.5 | 24 | – | – | –
Cn1c(=O)c(NC(=O)CCCCCCCCCCOn2nnc3ccccc32)c(O)c2ccccc21 | 34 | 200 | 72 | – | – | –
COc1ccc(C(=O)Nc2cc3cc(Br)ccc3n(C)c2=O)cc1 | > 100 | > 200 | 20 | – | – | –
